Activity calls are given as the source filed them.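 The calls were made as follows: active = fitted absorbance curve falls past 35% inhibition at a dose no higher than twice the top tested dose; inconclusive = flat fit at 30 to 70% inhibition, or poor fit; inactive = the rest.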
test system: not listed separately; experiment: pyoverdine output of iron-starved P. aeruginosa PAK, dose response, PAK strain, absorbance 405 nm, dry powder (AID 624107); conditions: P. aeruginosa PAK + EDDHA, pyoverdine absorbance 405 nm, 28 h; at 100 µM (top of the series)
Summary of the method: (§1)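 system = Pseudomonas aeruginosa PAK wild-type strain, whole bacterial cells | reagent = EDDHA 2 µM | medium = succinate M9 medium at pH 7.0 with 2 µM EDDHA | compound dosing = 100 µM to 15 nM final | incubation = 28 h, 30 °C, humidified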

Compound | activity change, negative = inhibition
COCCOCCC(C#N)c1ccc(Cl)cc1 (stereo unspecified) | 6.79% (inactive)
COCCNC(C#N)c1ccc(Cl)cc1 (stereo unspecified) | -17.9% (inactive)
CCCCC(C#N)c1ccccn1 (stereo unspecified) | 3.52% (inactive)
CCCCC(c1ccc(Cl)cc1)c1nn[nH]n1 (stereo unspecified) | -16.3% (inactive)
COCCC(C#N)c1ccc(Cl)cc1 (stereo unspecified) | -7.69% (inactive)
N#CC(c1ccc(C(F)(F)F)c(Cl)n1)c1ccccc1OC(F)(F)F (stereo unspecified) | -22.7% (inactive)
N#CC(c1ccc(F)cc1)c1cccc(Cl)n1 (stereo unspecified) | -39.4% (inactive)
Clc1ccc(C(c2cccc(Cl)n2)c2nn[nH]n2)cc1 (stereo unspecified) | 14.5% (inactive)
CCCCC(C#N)c1ccc(Cl)cc1 (stereo unspecified) | -14% (inactive)

test system: P. aeruginosa PAK + EDDHA, pyoverdine absorbance 405 nm, 28 h; experiment: as above; conditions: not given
Summary of the method: as §1

Compound | AC35
N#CC(c1cccc(C(F)(F)F)n1)c1ccc(Cl)cc1F (stereo unspecified) | 5.42 µM
N#CC(c1ccc(Cl)cc1)c1cccc(C(F)(F)F)n1 (stereo unspecified) | 3.67 µM
N#CC(c1ccc(Cl)cc1)c1ncccc1Cl (stereo unspecified) | 22 µM
N#CC(c1ccc(Cl)cc1)c1cccc(Cl)n1 (stereo unspecified) | 11.8 µM
N#CC(c1cccc(Cl)n1)c1ccc(Cl)cc1F (stereo unspecified) | 5.28 µM
N#CC(c1ccc(F)cc1)c1cccc(C(F)(F)F)n1 (stereo unspecified) | 9.8 µM
CN(C)CCCC(C#N)c1ccc(Cl)cc1 (stereo unspecified) | > 100 µM (inactive)

— PubChem BioAssay AID624107 (Broad Institute, 2012)
